Data on one compound can be found in article PMC3984478 (Cancer cell, 2012).

For assay [1], the system named is Z-VRPR-FMK signature genes in HBL-1 and TMD8 cell lines. Put plainly: Gene expression profiling, GSEA. The assay is classed as cell-based, human. Conditions: GI50 concentrations (HBL-1 200 nM; TMD8 500 nM), 8 hr.
A further assay relates to HLY-1 cells. The experiment in a line: Growth inhibition, ATP-based luminescent assay. It counts as cell-based, human. Conditions: HLY-1, single dose, 48 hr. In outline: (§1)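 Cells received a single dose of test compound over a concentration range and proliferation was read at 48 hr by luminescent ATP quantification. Luminescence was converted to cell number using per-line standard curves built from trypan blue counts. Viability was normalised to controls and expressed as 1 − fractional viability, and GI25/GI50 were fitted. Experiments were run three times in triplicate.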

Assay [2] concerns the target LZ-MALT1 (recombinant MALT1 (340–789) fused with a leucine zipper dimerization motif) (Homo sapiens, UniProt Q9UDY8). The experiment in a line: LZ-MALT1 fluorescence activity assay. It counts as biochemical. The settings on record: preincubation with compound before Ac-LRSR-AMC. In outline:
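Recombinant MALT1 (340–789) fused to a leucine zipper dimerization motif was preincubated with test compound (0–25 µM) for 5–90 min. Ac-LRSR-AMC substrate was then added, and AMC release was read by fluorescence at 360 nm excitation and 465 nm emission. Percent inhibition was normalized and plotted against preincubation time.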

The subject of assay [3] is MALT1-mediated cleavage of CYLD in HBL-1 cells. Put plainly: MALT1 cleavage of CYLD, western blotting and densitometry. The assay is classed as cell-based, human. On the technique in general: A western blot detects proteins with antibodies after separation by electrophoresis.
The test system of assay [4] is GCB-DLBCL cell lines (OCI-Ly7 and OCI-Ly1). Put plainly: Growth inhibition, ATP-based luminescent assay. The assay is classed as cell-based, human. Conditions: two GCB-DLBCL cell lines, single dose, 48 hr. In outline: as §1
The next assay deals with HBL-1 cells. The experiment in a line: BrdU incorporation-DAPI cell cycle. Conditions: 24 and 48 hr. The assay is classed as cell-based, human. In outline:
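HBL-1 cells were treated with test compound for 24 and 48 hr, then pulse-labelled with BrdU and co-stained with DAPI. Cell-cycle phases (S, G1-0, sub-G0) were read by flow cytometry. Data are mean ± SD of two independent experiments.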

The subject of assay [5] is MALT1 substrate cleavage in HBL-1 and TMD8 cell lines. The experiment in a line: Cleavage of MALT1 substrates A20, BCL10, RELB, western blot with MG-132. It counts as cell-based, human. Conditions: 2 µM, 30 min, then 5 µM MG-132 for 1 or 2 hr. In outline: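 HBL-1 and TMD8 cells were pretreated for 30 min with 2 µM test compound or vehicle. Proteasome inhibitor MG-132 (5 µM) was then added for a further 1 or 2 hr so that cleaved substrate forms could accumulate. Western blots were probed for A20, RELB and BCL10, and cleavage products were identified by band position.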

Another assay deals with caspase-3/7 activity. Put plainly: Cell-based caspase-3/7 activity and apoptosis inhibition. Conditions: at concentrations that suppress MALT1.
Assay [6] deals with HBL-1, TMD8, and OCI-Ly10. The experiment in a line: CFSE dilution proliferation assay. The settings on record: increasing concentrations, 48, 72, and 96 hr. It counts as cell-based, human. In outline: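 Cells were exposed to increasing concentrations of test compound, and CFSE dilution was read by flow cytometry at 48, 72 and 96 hr. 2 × 10^4 cells were acquired per sample, and DAPI staining was used to gate viable cells for analysis.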

The test system of assay [7] is primary human GCB DLBCL cells. Put plainly: Primary human DLBCL ex vivo viability, trypan blue. It counts as cell-based. Conditions: 0.8 µM, 48 hr. In outline: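 Single-cell suspensions came from lymph-node biopsies of five DLBCL patients, prepared by physical disruption and density-gradient separation. GCB versus non-GCB status was assigned by Hans-criteria IHC. Cells were cultured in RPMI with 20% FBS and antibiotics and exposed to 0.8 µM test compound (1 µM for one patient) or DMSO in quadruplicate for 48 hr. Cell number and viability were counted by trypan blue and normalised to vehicle.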

Another assay concerns the target caspase-9 (Homo sapiens, UniProt P55211). The experiment in a line: Caspase selectivity. It counts as biochemical.
The subject of another assay is HBL-1 xenografts. Put plainly: HBL-1 xenograft in NOD-SCID mice. The assay is classed as in vivo. The settings on record: IP 25 mg/kg/day, 14 injections. In outline: (§2)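 Eight-week-old male NOD-SCID (NOD.CB17-Prkdcscid/J) mice received 10^7 low-passage cells subcutaneously in 50% Matrigel in the right flank. At an average tumour size of 120 mm3, mice were randomised to test compound 25 mg/kg/day IP or vehicle (5% DMSO) for 14 consecutive days and sacrificed 24 hr after the 14th injection. Caliper volume, (smallest diameter² × largest)/2, was taken three times weekly. Ki-67 IHC was counted per high-power field.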

Another assay concerns OCI-Ly10 cells. Put plainly: Growth inhibition, ATP-based luminescent assay. Conditions: OCI-Ly10, single dose, 48 hr. The assay is classed as cell-based, human. In outline: as §1
The test system of the next assay is TMD8 xenografts. Put plainly: TMD8 xenograft in NOD-SCID mice. The assay is classed as in vivo. Conditions: IP 25 mg/kg/day, 14 injections. In outline: as §2

Chain of caspase-9 (P55211 whole entry, species assumed): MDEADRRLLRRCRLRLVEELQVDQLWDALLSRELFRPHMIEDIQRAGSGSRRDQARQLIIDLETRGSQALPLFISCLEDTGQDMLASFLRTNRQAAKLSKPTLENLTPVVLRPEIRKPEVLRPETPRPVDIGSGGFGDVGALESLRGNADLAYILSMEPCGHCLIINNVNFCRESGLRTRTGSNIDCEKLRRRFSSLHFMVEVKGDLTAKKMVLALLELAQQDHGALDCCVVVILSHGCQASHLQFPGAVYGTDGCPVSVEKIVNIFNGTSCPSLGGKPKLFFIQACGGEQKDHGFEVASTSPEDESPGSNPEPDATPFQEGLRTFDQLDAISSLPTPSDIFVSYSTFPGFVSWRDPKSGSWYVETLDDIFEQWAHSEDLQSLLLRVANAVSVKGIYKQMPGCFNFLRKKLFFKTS

For the compound `COCCOc1nc(-c2ccc(Cl)c(Cl)c2)n(-c2ccc(NC(=O)CCl)cc2)n1` [MI-2], the “enrichment of Z-VRPR-FMK signature (GSEA)” value in [1] is recorded as “significantly enriched among genes downregulated after MI-2 treatment”. In addition, the growth inhibition result in the assay with HLY-1 cells is on record as “resistant”. Further, in assay [2], the inhibition reached is approximately 100%. Moreover, in assay [3] (HBL-1, 5 µM for 8 hr, Z-VRPR-FMK 50 µM positive control), the “inhibition of MALT1 cleavage of CYLD” value is reported as “most potent compound”. Also, the “MALT1-mediated cleavage of CYLD” value in assay [3] (HBL-1, increasing concentrations, 24 hr) is recorded as “dose-dependent decrease in MALT1-mediated cleavage”. In assay [4], the growth inhibition result is recorded as “resistant”. For the same compound, the “cell cycle (BrdU-DAPI)” value in the assay on HBL-1 cells is given as “dose-dependent decrease in S phase”. Moreover, the “cleavage of A20, BCL10, and RELB” value in [5] was “diminished the abundance of cleaved forms and/or increased the abundance of full-length proteins”. In addition, in the assay on caspase-3/7 activity, the “inhibition of caspase-3/7 activity or apoptosis in cell-based assays” value was “did not inhibit”. Moreover, the “proliferation (CFSE dilution)” value in assay [6] is reported as “substantially inhibited proliferation”. Moreover, in [7], the “response of primary cases (cell number and viability)” value is listed as “none of the GCBs did”. The “activity against caspase-9” value on caspase-9 is given as “little activity”. Also, in the assay on HBL-1 xenografts, the “apoptotic cells (TUNEL) relative to vehicle” value is “significant increase in apoptotic cells”, the “c-REL nuclear protein in tumor sections” value is on record as “reduced c-REL nuclear protein”, the “proliferation (Ki-67 staining) compared to vehicle” value is “significant decrease in proliferation” and the “tumor growth versus vehicle” value is “profoundly suppressed the growth”. The GI50 with OCI-Ly10 cells worked out at 400 nM. In the assay with TMD8 xenografts, the “apoptotic cells (TUNEL) relative to vehicle” value is “significant increase in apoptotic cells”, the “proliferation (Ki-67 staining) compared to vehicle” value is listed as “significant decrease in proliferation” and the “tumor growth versus vehicle” value is “profoundly suppressed the growth”.

The term GI50 denotes the concentration at which growth is held to half of that of the control.
